A selection: hits, their analogues and other compounds. The true share with any hit is near 1.3%.
Tn6 DDE FP: inhibitors of Tn6 peptide binding to fibrin DD(E), primary screen, biochemical, fluorescence polarization, human fibrin, Tn6 probe | AID 720509, 2013 | actives 0.21% (n = 370,000) | Fibrin DD(E) TRITC-Tn6 fluorescence polarization displacement | Fibrinogen beta chain (Homo sapiens), P02675 | inhibition, % at 8.3 µM;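 active = inhibition above a per-campaign cutoff: mean of compounds within control limits plus 3 SD, cut at about 15% in these data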
Target sequence (P02675 whole entry, looked up): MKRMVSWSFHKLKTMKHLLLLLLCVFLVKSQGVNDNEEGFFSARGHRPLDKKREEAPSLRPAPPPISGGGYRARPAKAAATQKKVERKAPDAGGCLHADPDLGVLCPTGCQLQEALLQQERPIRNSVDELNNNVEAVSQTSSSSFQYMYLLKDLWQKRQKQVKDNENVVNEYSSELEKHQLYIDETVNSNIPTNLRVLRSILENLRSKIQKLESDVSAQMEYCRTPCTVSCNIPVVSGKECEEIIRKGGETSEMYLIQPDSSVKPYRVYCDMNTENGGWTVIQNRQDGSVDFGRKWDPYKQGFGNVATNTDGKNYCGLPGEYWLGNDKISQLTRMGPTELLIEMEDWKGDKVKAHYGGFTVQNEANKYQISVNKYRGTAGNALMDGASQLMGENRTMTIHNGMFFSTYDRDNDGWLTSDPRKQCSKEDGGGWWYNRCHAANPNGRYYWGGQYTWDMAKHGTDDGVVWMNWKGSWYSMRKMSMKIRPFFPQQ
CRFBP-R2 agonist: agonists of CRF-BP/CRF-R2 complex, primary screen, cell-based, HEK293, calcium dye fluorescence, uHTS | calcium dye fluorescence (FLIPR); percent of saturating CRF peptide response | activation, % at 13.2 µM | actives 0.46% (n = 350,000) | AID 588473, 2011;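 active = activation of at least 50%, plus an integration ratio under a set limit after plate pattern correction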
CRFR2-BP antag: antagonists of CRF-BP/CRF-R2 complex, primary screen, cell-based, HEK293, calcium dye fluorescence, uHTS; actives 0.59% (n = 350,000); AID 588475, 2011; inhibition, % at 11.8 µM; CRF-induced calcium fluorescence;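 active = inhibition of the ligand-induced calcium signal above about 50% at the single tested concentration, limit read from the data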
DDE Tn7 FP inh: inhibitors of Tn7 peptide binding to fibrin DD(E), primary screen, biochemical, fluorescence polarization, human fibrin, Tn7 probe | Fibrinogen beta chain (Homo sapiens), P02675 | inhibition, % at 8.3 µM | FP displacement of FITC-Tn7 peptide from fibrin DD(E); 0% = median of compound wells per plate | actives 0.13% (n = 370,000);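 active = inhibition above the mean of compounds falling within the control limits plus 3 SD of them, cut at about 14% in these data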
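assay system = human clot-derived fibrin DD(E) complex | quantity = Fibrin-DD(E) at 2 µM final | timing = 10 min preincubation, 3 h with tracer, room temperature | signal = fluorescence polarization | measure = percent inhibition | benchmarks = high control wells with 10 µM unlabelled Aha-Tn7 peptide (full inhibition) | replicates = singlicate testing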
Numbers stand for hits; – = inactive; · = no result given.

SMILES | Tn6 DDE FP | CRFBP-R2 agonist | CRFR2-BP antag | DDE Tn7 FP inh
Cc1nnc(SCC(=O)N(C)c2c(N)n(Cc3ccccc3)c(=O)[nH]c2=O)n1Cc1ccccc1 | – | – | 81 | –
Cc1cccc2c(CCNC(=O)c3ccc([N+](=O)[O-])cc3)c[nH]c12 | – | – | 57 | –
CN(C)S(=O)(=O)c1ccc2c(c1)C(=NNC(N)=O)c1cc(S(=O)(=O)N(C)C)ccc1-2 | – | – | – | –
Cc1nc2cc(C(=O)NCc3ccc4c(c3)OCO4)ccc2n1-c1ccc(Br)cc1 | – | – | 65.2 | –
CC1(c2ccccc2)CC(C)(C)N2C(=O)C3(C(C#N)=C(N)Oc4cc(O)ccc43)c3cccc1c32 (stereo not given) | – | – | 116.3 | –
CCCN1Cc2cccc(C(=O)Nc3ccc(C)cc3)c2C1=O | – | – | – | –
CCCN1C(=O)/C(=C/c2ccc(N3CCCC3)c(C)c2)NC1=S | – | 346.1 | – | –
Clc1ccc([C@H]2OC[C@@]3(CNCc4ccccn4)CS[C@H](c4ccc(Cl)cc4)N23)cc1 | – | · | · | –
COCCNC(=S)N/N=C/c1ccc(-c2ccc([N+](=O)[O-])cc2)o1 | – | 70.0 | – | –
COC(=O)C1=NN(C(=O)c2cccc(Cl)c2)C(O)(C(C)(C)C)C1 (stereo not given) | – | 89 | – | –
Cc1cccc(N2C(=O)C(O)=C(C(=O)c3cccs3)C2c2ccc(C(C)C)cc2)n1 (stereo not given) | – | 62 | – | –
COc1cc(/C=C/C(=O)c2ccc3c(c2)OCO3)cc(Cl)c1O | – | 135 | – | –
O=C(C1=C(O)C(=O)N(c2nccs2)C1c1ccccc1)c1cc2ccccc2o1 (stereo not given) | – | 168 | – | –
CC(=O)C1=C(O)C(=O)N(c2cc(C(C)(C)C)on2)C1c1ccc(C(C)C)cc1 (stereo not given) | · | 64 | – | ·
COC(=O)C1=NN(C(=O)c2ccc(C)cc2)C(O)(c2ccc(Cl)cc2)C1 (stereo not given) | · | 86 | – | ·
Cc1ccc(Cn2cc(CN3[C@@H](CC(C)C)COc4cc(Br)ccc4S3(=O)=O)nn2)cc1 | – | · | · | –
COc1ccc(S(=O)(=O)N2CCCCCC2)cc1C(=O)N(C)Cc1c(F)cccc1Cl | – | – | – | –
CC(C)C[C@@H]1COc2cccc(N3CCCC3)c2S(=O)(=O)N1C | – | · | · | –
CCCN1CCCCC(NC(=O)c2cccs2)C1=O (stereo not given) | – | · | · | –
Cc1ccc(-c2nnc(SCC(=O)N3CCN(c4ccccc4)CC3)o2)cc1 | – | – | 88 | –
CCOc1ccc(C(C)NC(=S)NCc2ccc(Cl)cc2)cc1 (stereo not given) | – | 95 | – | –
CCCC[C@@H](CCCc1ccc(F)cc1)CCC(=O)N(c1ccccc1)c1ccccc1 | – | · | · | –
COCCCN1C(=O)[C@H](CC(=O)N2CCC(c3ccccc3)CC2)[C@]2(C(=O)OC)CCCCC=C12 | – | · | · | –
COc1cccc(/C(C)=N/NS(=O)(=O)c2ccc(Cl)cc2)c1 | – | – | 54 | –
CCN1C(=O)/C(=C/C=C2\N(CC)c3cc(S(=O)(=O)N(C)C)ccc3N2c2ccccc2)SC1=S | – | 73.1 | – | –
SMILES | Tn6 DDE FP | CRFBP-R2 agonist | CRFR2-BP antag | DDE Tn7 FP inh
CCc1ccccc1NC(=O)C1C2C=CC(O2)C1C(=O)O (stereo not given) | – | – | – | –
CCN1C(c2ccccc2)C(C)C(=O)C(C)C1c1ccccc1 (stereo not given) | – | – | 57 | –
C=CCN(CC#Cc1ccccc1)Cc1ccc(OC)cc1OC | – | · | · | –
CCCc1cc(=O)[nH]c(SCC(=O)Nc2ccc3ccccc3c2)n1 | – | – | – | –
COc1ccccc1C(=O)Oc1ccc2c(c1)O/C(=C\c1ccncc1)C2=O | – | 124 | – | –
CCOC(=O)c1sc(NC(=S)NC(=O)c2ccccc2)nc1C | – | – | – | –
CCCC(C)C(=O)NC1CCCCN(Cc2ccccc2C)C1=O (stereo not given) | – | · | · | –
CCOC(=O)CN1C(=O)S/C(=C/c2ccc(N3CCCCC3)o2)C1=O | – | – | – | –
O=C(/C=C/c1cn(CC(O)CN2CCCCCC2)c2ccccc12)c1cccs1 (stereo not given) | – | 65 | – | –
FC(F)C(F)(F)c1cc(-c2ccc(Cl)cc2)n[nH]1 | – | – | – | –
Cc1cccc2c1CCC1CN(Cc3ccccc3)S(=O)(=O)N21 (stereo not given) | – | · | · | –
CCC[C@H]1[C@@H](NC(=O)c2ccc(C)cc2)CC[C@@]23CCCN2C(=O)CCC[C@@H]13 | – | · | · | –
CCC(c1nnc(SCC(=O)Nc2c(F)cccc2F)n1Cc1ccccc1)N(C)C (stereo not given) | – | – | 60 | –
Cc1ccc(Cn2c(C)c3cnn(CC(=O)NC4CCCC4)c(=O)c3c2C)cc1 | – | – | – | –
COC(=O)C12C=C3CC(c4ccc(C)s4)=C3C(=O)N1Cc1[nH]c3ccccc3c1C2 (stereo not given) | – | · | · | –
NC(=O)C1CCN(c2ncc(Br)cn2)CC1 | – | · | · | –
CC(C)c1cc(C(F)(F)F)nc(NNc2nc(C(C)C)cc(C(F)(F)F)n2)n1 | – | – | 54 | –
CCn1c(C(C)NS(=O)(=O)c2ccc(Cl)cc2)n[nH]c1=S (stereo not given) | – | – | – | –
COc1ccc(-c2cc(C(=O)NN=Cc3ccc(O)c(OC)c3)[nH]n2)cc1 | – | · | · | –
CCCCN(C(=O)CSc1ncn[nH]1)c1c(N)n(Cc2ccccc2)c(=O)[nH]c1=O | – | – | 70 | –
COc1ccccc1NC(=O)c1nc(S(=O)(=O)Cc2ccccc2)ncc1Cl | – | – | 51 | –
O=C(Nc1ccc(Cl)cc1)Nc1ccccc1C(=O)O | – | – | – | –
O=C(NCC1CCCO1)c1cccc2c1C(=O)c1ccc(N3CCC(Cc4ccccc4)CC3)cc1S2(=O)=O (stereo not given) | · | 83 | – | ·
CC(C)(CSc1ncccn1)NS(=O)(=O)c1ccccc1 | – | – | 65.9 | –
O=C(c1cc(F)cc(F)c1)N1CCCC(c2nc(-c3cccs3)no2)C1 (stereo not given) | – | · | · | –
SMILES | Tn6 DDE FP | CRFBP-R2 agonist | CRFR2-BP antag | DDE Tn7 FP inh
COc1ccc(CNS(=O)(=O)/C=C/c2ccc(F)cc2CNC(=O)OC(C)(C)C)cc1 | – | · | · | –
COc1ccc(C(=O)c2sc3nc(-c4ccccc4)ccc3c2N)cc1OC | – | 52 | – | –
C=CCn1c(=O)/c(=C/c2cc(OC)c(OC)c(OC)c2)s/c1=C(/C#N)c1nc2ccccc2n1C | – | 62 | – | –
O=C(c1cccs1)n1ccc2ccc(-c3ccc4ccn(C(=O)c5cccs5)c4c3)cc21 | – | · | · | –
O=S1(=O)CC2c3ccccc3CN2CN1CCc1ccccc1 (stereo not given) | – | · | · | –
COC(=O)[C@]12C[C@H](CC(=O)NCc3cccc(C(F)(F)F)c3)C(=O)N(Cc3ccc(Cl)cc3Cl)C1=C[C@H](C(C)(C)C)O[C@@H]2C | – | · | · | –
